Results taken from ChEMBL document CHEMBL1129933, “Tyrosine kinase inhibitors. 6. Structure-activity relationships among N- and 3-substituted 2,2'-diselenobis(1H-indoles) for inhibition of protein tyrosine kinases and comparative in vitro and in vivo studies against selected sulfur congeners” (J Med Chem, 1997).

Experiments:
[1] = molecular target: Epidermal growth factor receptor (Mus musculus) (UniProt Q01279); experiment: Inhibition of epidermal growth factor receptor (EGFr) autophosphorylation
Colon 26 [2] = experiment: In vivo activity against murine colon 26, percent treated/control tumor mass at 1.5 mg/kg ip dose for 9 days; format: functional, Mus musculus; details: route intraperitoneal
In short: (§1)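 Murine tumours were maintained by serial transplantation (~30 mg fragments every 2 weeks): B16 in C57BL/6 and colon 26 in BALB/c. They were tested in F1 hosts, B6C3F1 for B16 and CD2F1 for colon 26, weighing 18-22 g. Treatment was ip daily or q4h ×3 for 9 days. Weight change was the difference between mean group weights on the last and first treatment days, from life-span assays.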

A-431 [3] = experiment: In vivo activity against human A431 epidermoid xenograft, tumor growth delay (T-C) at 10 mg/kg administered subcutaneously for 9-15 days; details: route subcutaneous
[4] = Inhibition of protein synthesis; format: functional
In short: (§2)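 Log-phase cells were drug-treated for 2 h, then exposed for 2 h to 1 µM [methyl-3H]thymidine (DNA), [5-3H]uridine (RNA) or (S)-[4,5-3H]leucine (protein), each at 1 µCi/nmol. Cells were trypsinized into ice-cold 15% TCA, and precipitates were collected on glass-fibre filters, washed, and counted by scintillation.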

B16 [5] = experiment: In vivo activity against murine B16 melanoma, net cell kill at 0.75 mg/kg administered intraperitoneally at 4 hour intervals 3x a day for 9 days; format: functional, Mus musculus; details: route intraperitoneal
In short: (§3)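 Tumors were passaged in C57BL/6 mice; B6C3F1 mice (18-22 g, randomized) were implanted on day 0 ip with counted tumor cells or sc with fragments. Dosing was ip bolus, daily or q4h ×3 daily, by average cage weight. Vehicle was distilled H2O or 10% DMA in 50 mM lactic acid buffer, pH 4.0. Net cell kill = log reduction in tumor burden between first and last treatments.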

[6] = molecular target: Fibroblast growth factor receptor (Mus musculus, UniProt P21803+Q03142+P16092+Q61851); experiment: Inhibition of fibroblast growth factor (bFGF)-mediated autophosphorylation of FGF-R in Swiss 3T3 mouse fibroblasts; format: functional
In short: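 Swiss 3T3 fibroblasts were treated 2 h with a range of compound concentrations, then stimulated for 5 min with growth factor (bFGF). Receptor tyrosine phosphorylation was read by extraction and western blotting.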

MCF7 [7] = experiment: In vivo activity against human MCF-7 xenograft, tumor growth delay (T-C) at 12.0 mg/kg ip dose for 5-11 days; details: route intraperitoneal
[8] = molecular target: T1, Epidermal growth factor receptor (Homo sapiens, UniProt P00533); experiment: Inhibition of epidermal growth factor receptor (EGFr)
MCF7 [9] = experiment: In vivo activity against human MCF-7 xenograft, tumor growth delay (T-C) at 3.0 mg/kg ip dose at 4 hour intervals 3x a day for 5-11 days; details: route intraperitoneal
M5076 [10] = experiment: In vivo activity against murine M5076 sarcoma, net cell kill at 3.0 mg/kg ip dose at 4 hour intervals 3x per day for 9 days; format: functional, Mus musculus; details: route intraperitoneal
In short: as §3

MCF7 [11] = experiment: In vivo activity against human MCF-7 xenograft, weight change after 12.0 mg/kg ip dose for 5-11 days; format: functional; details: route intraperitoneal
In short: (§4)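 MCF-7 breast carcinoma xenografts were serially passaged in nude mice (NCr nu/nu) and implanted in randomized 18-22 g mice on day 0. Dosing was ip bolus, either daily or q4h ×3 daily, with vehicle of distilled H2O or 10% DMA in 50 mM lactic acid buffer, pH 4.0. Weight change was taken as the maximum treatment-related loss.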

B16 [12] = experiment: In vivo activity against murine B16 melanoma, percent treated/control tumor mass at 0.75 mg/kg ip dose at 4 hour intervals 3x a day for 9 days; format: functional, Mus musculus; details: route intraperitoneal
In short: as §1

[13] = molecular target: T1, Epidermal growth factor receptor; experiment: Inhibition of epidermal growth factor receptor (EGFr) using ATP substrate
In short: (§5)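 EGFr came from membrane vesicles shed by human A431 carcinoma cells. Activity was measured as 32P-phosphate transfer from ATP into a TCA-precipitable glutamate/tyrosine (4:1) random copolymer. ATP or peptide polymer substrate was varied. Ki was obtained by nonlinear regression with Cleland's equations, comparing slope and intercept determinations to assign the inhibition type.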

B16 [14] = experiment: In vivo activity against murine B16 melanoma, weight change after 0.75 mg/kg ip dose at 4 hour intervals 3x a day for 9 days; format: functional, Mus musculus; details: route intraperitoneal
In short: as §1

B16 [15] = experiment: In vivo activity against murine B16 melanoma, net cell kill at 3.0 mg/kg ip dose for 9 days; format: functional, Mus musculus; details: route intraperitoneal
In short: as §3

Colon 26 [16] = experiment: In vivo activity against murine colon 26, percent treated/control tumor mass at 0.75 mg/kg ip dose at 4 hour intervals 3x a day for 9 days; format: functional, Mus musculus; details: route intraperitoneal
In short: as §1

C6 [17] = experiment: In vivo activity against C6 glioma xenograft, weight change after 5 mg/kg ip dose for 9 days; format: functional, organism-based; set-up: dose 5 mg/kg
In short: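 Nude mice (NCr nu/nu, 18-22 g) implanted sc in the right axilla with serially passaged C6 glioma fragments on day 0, randomized, and dosed ip by bolus on days 1-9 based on average cage weight. Vehicle was distilled H2O or 10% DMA in 50 mM lactic acid buffer, pH 4.0, depending on compound. Weight change was taken as the maximum treatment-related weight loss.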

MCF7 [18] = experiment: In vivo activity against human MCF-7 xenograft, weight change after 3.0 mg/kg ip dose at 4 hour intervals 3x a day for 5-11 days; format: functional, organism-based; set-up: dose 3 mg/kg
In short: as §4

M5076 [19] = experiment: In vivo activity against murine M5076 sarcoma, weight change after 3.0 mg/kg ip dose at 4 hour intervals 3x a day for 9 days; format: functional, Mus musculus; details: route intraperitoneal
In short: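 M5076 sarcoma was serially transplanted in C57BL/6 mice and tested in B6C3F1 mice (18-22 g) given ip q4h ×3 daily for 9 days. Weight change was taken as the maximum treatment-related weight loss in the growth-delay assay.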

A-431 [20] = experiment: In vivo activity against human A431 epidermoid xenograft, weight change after 10 mg/kg sc dose for 9-15 days; format: functional; details: route subcutaneous
In short: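 Nude mice (NCr nu/nu, 18-22 g) bearing sc A431 fragments in the right axilla (day 0) received continuous sc infusion from an Alzet miniosmotic pump implanted under ketamine-xylazine. Pumps were removed or replaced under lidocaine-epinephrine for longer therapy, in 7-day and 27-day studies. Daily dose was the maximum deliverable without significant precipitation. Weight change was taken as the maximum treatment-related loss.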

Colon 26 [21] = experiment: In vivo activity against murine colon 26, weight change after 0.75 mg/kg ip dose at 4 hour intervals 3x a day for 9 days; format: functional, Mus musculus; details: route intraperitoneal
In short: as §1

C6 [22] = experiment: In vivo activity against C6 glioma xenograft, tumor growth delay (T-C, days) at 5 mg/kg ip dose for 9 days; details: route intraperitoneal
[23] = Inhibition of RNA synthesis; format: functional
In short: as §2

[24] = molecular target: T1, Epidermal growth factor receptor; experiment: Inhibition of epidermal growth factor receptor (EGFr) using peptide substrate
In short: as §5

MCF7 [25] = experiment: In vivo activity against human MCF-7 xenograft, net cell kill at 3.0 mg/kg administered intraperitoneally at 4 hour intervals 3x a day for 5-11 days; format: functional; details: route intraperitoneal
In short: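 Nude mice (NCr nu/nu), 18-22 g, randomized and implanted on day 0 with serially passaged MCF-7 tumor (sc fragments in right axilla or ip cells). Compound was given ip bolus q4h ×3 daily, by average cage weight. Vehicle was distilled H2O or 10% DMA in 50 mM lactic acid, pH 4.0. Net cell kill = log tumor-burden reduction between first and last treatments.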

B16 [26] = experiment: In vivo activity against murine B16 melanoma, weight change after 3.0 mg/kg i.p. dose for 9 days; format: functional, Mus musculus; details: route intraperitoneal
In short: as §1

T1 sequence (P00533 whole entry): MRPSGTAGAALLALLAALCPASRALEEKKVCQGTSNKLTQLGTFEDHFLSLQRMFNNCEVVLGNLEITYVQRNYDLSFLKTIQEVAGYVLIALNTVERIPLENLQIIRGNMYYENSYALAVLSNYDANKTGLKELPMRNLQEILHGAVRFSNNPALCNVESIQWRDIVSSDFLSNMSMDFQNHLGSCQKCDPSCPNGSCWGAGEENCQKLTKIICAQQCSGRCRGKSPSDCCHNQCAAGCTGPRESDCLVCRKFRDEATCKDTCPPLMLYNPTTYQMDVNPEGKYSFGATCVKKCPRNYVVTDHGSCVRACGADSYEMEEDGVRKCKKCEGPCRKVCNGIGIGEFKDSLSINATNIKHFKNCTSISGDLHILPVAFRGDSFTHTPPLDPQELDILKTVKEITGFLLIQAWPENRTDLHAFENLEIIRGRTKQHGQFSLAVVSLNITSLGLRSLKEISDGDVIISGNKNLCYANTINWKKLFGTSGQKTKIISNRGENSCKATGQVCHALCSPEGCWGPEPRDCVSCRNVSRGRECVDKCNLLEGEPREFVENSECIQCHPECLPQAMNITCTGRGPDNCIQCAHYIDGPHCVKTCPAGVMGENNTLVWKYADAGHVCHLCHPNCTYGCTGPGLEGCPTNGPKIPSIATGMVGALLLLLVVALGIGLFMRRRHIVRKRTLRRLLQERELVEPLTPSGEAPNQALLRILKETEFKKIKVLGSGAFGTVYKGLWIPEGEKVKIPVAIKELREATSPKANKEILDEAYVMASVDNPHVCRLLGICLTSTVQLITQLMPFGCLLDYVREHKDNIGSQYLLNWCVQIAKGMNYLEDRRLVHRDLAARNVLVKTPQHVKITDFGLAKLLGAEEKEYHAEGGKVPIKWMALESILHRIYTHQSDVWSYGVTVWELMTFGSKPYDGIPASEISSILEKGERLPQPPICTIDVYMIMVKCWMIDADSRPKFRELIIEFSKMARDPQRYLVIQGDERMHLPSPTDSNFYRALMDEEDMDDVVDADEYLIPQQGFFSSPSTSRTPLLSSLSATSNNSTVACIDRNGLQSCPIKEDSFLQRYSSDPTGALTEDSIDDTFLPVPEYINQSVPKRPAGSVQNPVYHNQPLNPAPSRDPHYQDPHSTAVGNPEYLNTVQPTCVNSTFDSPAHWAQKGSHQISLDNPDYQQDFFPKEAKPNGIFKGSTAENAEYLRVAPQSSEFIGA
Sequence of Epidermal growth factor receptor (Mus musculus) (Q01279 whole entry, looked up): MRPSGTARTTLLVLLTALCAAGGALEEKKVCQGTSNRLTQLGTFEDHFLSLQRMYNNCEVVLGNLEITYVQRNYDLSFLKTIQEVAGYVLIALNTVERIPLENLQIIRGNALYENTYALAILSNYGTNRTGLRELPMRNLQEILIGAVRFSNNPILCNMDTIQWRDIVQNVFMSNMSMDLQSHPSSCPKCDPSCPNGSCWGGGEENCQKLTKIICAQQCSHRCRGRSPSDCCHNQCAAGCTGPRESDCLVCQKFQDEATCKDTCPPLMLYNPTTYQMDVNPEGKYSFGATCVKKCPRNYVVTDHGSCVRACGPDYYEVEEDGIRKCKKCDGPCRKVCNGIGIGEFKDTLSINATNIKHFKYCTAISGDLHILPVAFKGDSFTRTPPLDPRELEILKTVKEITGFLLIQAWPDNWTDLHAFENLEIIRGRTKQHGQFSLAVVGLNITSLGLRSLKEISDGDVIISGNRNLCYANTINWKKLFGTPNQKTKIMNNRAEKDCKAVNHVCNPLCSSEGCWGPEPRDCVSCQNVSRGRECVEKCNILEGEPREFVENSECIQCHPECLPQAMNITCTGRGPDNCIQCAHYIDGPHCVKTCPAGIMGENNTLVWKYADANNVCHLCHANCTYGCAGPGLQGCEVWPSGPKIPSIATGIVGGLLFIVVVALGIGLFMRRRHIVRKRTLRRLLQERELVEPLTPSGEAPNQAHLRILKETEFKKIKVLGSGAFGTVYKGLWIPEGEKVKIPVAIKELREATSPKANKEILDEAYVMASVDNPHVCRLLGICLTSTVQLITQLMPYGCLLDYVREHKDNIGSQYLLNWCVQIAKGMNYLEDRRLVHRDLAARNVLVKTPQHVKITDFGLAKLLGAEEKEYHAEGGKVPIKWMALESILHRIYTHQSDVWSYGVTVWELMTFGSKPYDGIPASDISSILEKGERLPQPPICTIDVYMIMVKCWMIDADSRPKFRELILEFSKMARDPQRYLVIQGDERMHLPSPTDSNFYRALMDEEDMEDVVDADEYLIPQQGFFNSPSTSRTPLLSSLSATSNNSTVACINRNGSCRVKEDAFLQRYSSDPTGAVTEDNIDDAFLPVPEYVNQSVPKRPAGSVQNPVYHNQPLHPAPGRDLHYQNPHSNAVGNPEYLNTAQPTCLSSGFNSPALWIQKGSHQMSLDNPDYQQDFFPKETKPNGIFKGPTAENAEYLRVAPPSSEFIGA

## NC(Cc1c(SSc2[nH]c3ccccc3c2CC(N)C(=O)NCc2ccccc2)[nH]c2ccccc12)C(=O)NCc1ccccc1 (stereo unspecified)
[1]
  IC50: > 100 µM
Colon 26 [2]
  T/C: 115%
A-431 [3]
  T-C: 1.9 days
[4]
  IC50: 0.6 µM
B16 [5]
  Net cell kill: -1.3 log10
[6]
  IC50: 2.3 µM
MCF7 [7]
  T-C: 0 days
[8]
  IC50: 7.4 µM
MCF7 [9]
  T-C: 1 days
M5076 [10]
  Net cell kill: -0.8 log10
MCF7 [11]
  Weight change: -0.4 g
B16 [12]
  T/C: 99%
[13]
  Ki: 19.4 µM
B16 [14]
  Weight change: 1.1 g
B16 [15]
  Net cell kill: -1.3 log10
Colon 26 [16]
  T/C: 119%
C6 [17]
  Weight change: Weight gain
MCF7 [18]
  Weight change: Weight gain
M5076 [19]
  Weight change: -0.5 g
A-431 [20]
  Weight change: -1.2 g
Colon 26 [21]
  Weight change: 0.8 g
C6 [22]
  T-C: 0 days
[23]
  IC50: 2 µM
[24]
  Ki: 21.2 µM
MCF7 [25]
  Net cell kill: -1.2 log10
B16 [26]
  Weight change: 1.4 g
